Measurements reported in ChEMBL document CHEMBL1134569, “Synthesis and in vitro and in vivo antimalarial activity of new 4-anilinoquinolines” (J Med Chem, 2001).
Several values for one entry are separate records, joined by “and”; a condition that tells them apart may be missing. Identical values can stand only once.

How the values were obtained:
[1] = Cytotoxicity upon MPMs (mouse peritoneal macrophages) at 12.5 uM conc.;NT=No Toxicity
Method in brief: (§1)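 Mouse peritoneal macrophages harvested 48 h after potato-starch stimulation and seeded at 30000 cells/well. After 24 h, washed and exposed to 2-fold drug dilutions in RPMI + 5% FCS (final DMSO below 0.5%) at 37 °C, 5% CO₂, for 7 days. Toxicity scored microscopically as toxic or not versus untreated controls.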

[2] = Cytotoxicity upon MPMs (mouse peritoneal macrophages) at 3.1 uM conc.;NT=No Toxicity; method in brief: as §1
[3] = Cytotoxicity upon MPMs (mouse peritoneal macrophages) at 6.3 uM; method in brief: as §1
[4] = Cytotoxicity upon MRC-5 cells (diploid embryonic lung cell line) at 12.5 uM; assay type: cell-based, MRC5; conditions: human
Method in brief: (§2)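 MRC-5 human diploid embryonic lung cells seeded at 5000/well, washed after 24 h, then given 2-fold drug dilutions in RPMI + 5% FCS (final DMSO below 0.5%). Incubated at 37 °C, 5% CO₂, for 7 days. MTT read-out at 540 nm, scored as percent absorbance reduction versus untreated controls.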

[5] = Cytotoxicity upon MRC-5 cells (diploid embryonic lung cell line) at 3.1 uM; assay type: cell-based, MRC5; conditions: human; method in brief: as §2
[6] = Cytotoxicity upon MRC-5 cells (diploid embryonic lung cell line) at 6.3 uM; assay type: cell-based, MRC5; conditions: human; method in brief: as §2
Plasmodium falciparum = experiment: Inhibitory activity against chloroquine-resistant Plasmodium falciparum FcB1R; assay type: functional, organism-based
[7] = Cytotoxicity upon MPMs (mouse peritoneal macrophages) at 2 uM; method in brief: as §1
[8] = Cytotoxicity upon MRC-5 cells (diploid embryonic lung cell line) at 1 uM; assay type: cell-based, MRC5; conditions: human; method in brief: as §2
[9] = Cytotoxicity upon MRC-5 cells (diploid embryonic lung cell line) at 32 uM; assay type: cell-based, MRC5; conditions: human; method in brief: as §2
[10] = Cytotoxicity upon MRC-5 cells (diploid embryonic lung cell line) at 8 uM; assay type: cell-based, MRC5; conditions: human; method in brief: as §2
[11] = Cytotoxicity upon MPMs (mouse peritoneal macrophages) at 32 uM; method in brief: as §1
[12] = Cytotoxicity upon MPMs (mouse peritoneal macrophages) at 8 uM; method in brief: as §1

SMILES	NT [1]	NT [2]	NT [3]	cytotoxicity at 12.5 µM [4] [%]	cytotoxicity at 3.1 µM [5] [%]	cytotoxicity at 6.3 µM [6] [%]	IC50 (Plasmodium falciparum; Plasmodium falciparum) [nM]	NT [7]	cytotoxicity at 1 µM [8] [%]	cytotoxicity at 32 µM [9] [%]	cytotoxicity at 8 µM [10] [%]	Cytotoxicity [11]	Cytotoxicity [12]	IC50 (Plasmodium falciparum)
CC1CCN(CCCCCC(=O)Nc2cc(CO)cc(Nc3ccnc4cc(Cl)ccc34)c2)CC1	Cytotoxicity upon MPMs at 6.3 uM	Cytotoxicity upon MPMs at 6.3 uM	Cytotoxicity upon MPMs at 6.3 uM	0	0	0	304							
Nc1ccn(CC(=O)Nc2cc(CO)cc(Nc3ccnc4cc(Cl)ccc34)c2)n1	Cytotoxicity upon MPMs at 6.3 uM	Cytotoxicity upon MPMs at 6.3 uM	Cytotoxicity upon MPMs at 6.3 uM	0	0	0	806							
O=CNc1cc(CO)cc(Nc2ccnc3cc(Cl)ccc23)c1	Cytotoxicity upon MPMs at 6.3 uM	Cytotoxicity upon MPMs at 6.3 uM	Cytotoxicity upon MPMs at 6.3 uM	0	0	0	360							
CC(C)(C)NCC(=O)Nc1cc(CO)cc(Nc2ccnc3cc(Cl)ccc23)c1	Cytotoxicity upon MPMs at 6.3 uM	Cytotoxicity upon MPMs at 6.3 uM	Cytotoxicity upon MPMs at 6.3 uM	0	0	0	50.9							
O=C(CN1CCCCC1)Nc1cc(CN2CCN(Cc3ccccc3)CC2)cc(Nc2ccnc3cc(Cl)ccc23)c1							13	Cytotoxicity upon MPMs at 2 uM	0	100	100	Cytotoxicity upon MPMs at 32 uM	Cytotoxicity upon MPMs at 32 uM	
O=C(CN1CCSC1)Nc1cc(CO)cc(Nc2ccnc3cc(Cl)ccc23)c1	Cytotoxicity upon MPMs at 6.3 uM	Cytotoxicity upon MPMs at 6.3 uM	Cytotoxicity upon MPMs at 6.3 uM	0	0	0	588							
O=C(CN1CCCCC1)Nc1cc(CN2CCN(Cc3ccc(Cl)cc3)CC2)cc(Nc2ccnc3cc(Cl)ccc23)c1							11.5	Cytotoxicity upon MPMs at 2 uM	0	100	100	Cytotoxicity upon MPMs at 32 uM	Cytotoxicity upon MPMs at 32 uM	
O=C(CN1CCCCC1)Nc1cc(CN2CCN(CCO)CC2)cc(Nc2ccnc3cc(Cl)ccc23)c1							11.5	Cytotoxicity upon MPMs at 2 uM	0	100	100	Cytotoxicity upon MPMs at 32 uM	Cytotoxicity upon MPMs at 32 uM	
CN1CCN(Cc2cc(NC(=O)CN3CCCCC3)cc(Nc3ccnc4cc(Cl)ccc34)c2)CC1							7.5	Cytotoxicity upon MPMs at 2 uM	0	83	80	Cytotoxicity upon MPMs at 32 uM	Cytotoxicity upon MPMs at 32 uM	
O=C(C[n+]1ccccc1)Nc1cc(CO)cc(Nc2ccnc3cc(Cl)ccc23)c1.[Cl-]	Cytotoxicity upon MPMs at 6.3 uM	Cytotoxicity upon MPMs at 6.3 uM	Cytotoxicity upon MPMs at 6.3 uM	0	0	0	927							
COc1ccc(CN2CCN(Cc3cc(NC(=O)CN4CCCCC4)cc(Nc4ccnc5cc(Cl)ccc45)c3)CC2)cc1							11	Cytotoxicity upon MPMs at 2 uM	50	100	100	Cytotoxicity upon MPMs at 32 uM	Cytotoxicity upon MPMs at 32 uM	
O=C(CN1CCCCC1)Nc1cc(CN2CCN(C(c3ccccc3)c3ccccc3)CC2)cc(Nc2ccnc3cc(Cl)ccc23)c1							12.5	Cytotoxicity upon MPMs at 2 uM	87	98	97	Cytotoxicity upon MPMs at 32 uM	Cytotoxicity upon MPMs at 32 uM	
O=C(CN1CCCCC1)Nc1cc(CNc2ccccc2)cc(Nc2ccnc3cc(Cl)ccc23)c1							21.2	Cytotoxicity upon MPMs at 2 uM	0	100	100	Cytotoxicity upon MPMs at 32 uM	Cytotoxicity upon MPMs at 32 uM	
O=C(CN1CCCCC1)Nc1cc(CNCCN2CCCC2)cc(Nc2ccnc3cc(Cl)ccc23)c1							10.2	Cytotoxicity upon MPMs at 2 uM		100	100	Cytotoxicity upon MPMs at 32 uM		6.6 nM and 7.9 nM
O=C(CN1CCC(O)CC1)Nc1cc(CO)cc(Nc2ccnc3cc(Cl)ccc23)c1				0	0	0	1050							
O=C(CN1CCCCC1)Nc1cc(CNCc2ccc(C(F)(F)F)cc2)cc(Nc2ccnc3cc(Cl)ccc23)c1							5.5	Cytotoxicity upon MPMs at 2 uM	0	100	100	Cytotoxicity upon MPMs at 32 uM	Cytotoxicity upon MPMs at 32 uM	
O=C(CN1CCCCC1)Nc1cc(CN2CCCC2)cc(Nc2ccnc3cc(Cl)ccc23)c1							6.9	Cytotoxicity upon MPMs at 2 uM	0	100	100	Cytotoxicity upon MPMs at 32 uM	Cytotoxicity upon MPMs at 32 uM	
O=C(CN1CCCCC1)Nc1cc(CNCc2ccccc2)cc(Nc2ccnc3cc(Cl)ccc23)c1							8.5	Cytotoxicity upon MPMs at 2 uM	96	100	100	Cytotoxicity upon MPMs at 32 uM	Cytotoxicity upon MPMs at 32 uM	
CN(C)CCN(C)Cc1cc(NC(=O)CN2CCCCC2)cc(Nc2ccnc3cc(Cl)ccc23)c1							5	Cytotoxicity upon MPMs at 2 uM	43	100	100	Cytotoxicity upon MPMs at 32 uM	Cytotoxicity upon MPMs at 32 uM	
O=C(CN1CCCCC1)Nc1cc(CN2CCN(Cc3ccc4c(c3)OCO4)CC2)cc(Nc2ccnc3cc(Cl)ccc23)c1							6.9	Cytotoxicity upon MPMs at 2 uM	86	100	99	Cytotoxicity upon MPMs at 32 uM	Cytotoxicity upon MPMs at 32 uM	
O=C(CN1CCCCC1)Nc1cc(CNC(c2ccccc2)c2ccccc2)cc(Nc2ccnc3cc(Cl)ccc23)c1							9.1	Cytotoxicity upon MPMs at 2 uM	0	100	100	Cytotoxicity upon MPMs at 32 uM	Cytotoxicity upon MPMs at 32 uM	
O=C(CN1CCc2ccccc2C1)Nc1cc(CO)cc(Nc2ccnc3cc(Cl)ccc23)c1				0	0	0	1450							
O=C(CN1CCCCC1)Nc1cc(CN2CCN(c3ccccc3)CC2)cc(Nc2ccnc3cc(Cl)ccc23)c1							5.5	Cytotoxicity upon MPMs at 2 uM	0	100	100	Cytotoxicity upon MPMs at 32 uM	Cytotoxicity upon MPMs at 32 uM	
O=C(CN1CCCCC1)Nc1cc(CN2CCC(O)CC2)cc(Nc2ccnc3cc(Cl)ccc23)c1							6.5	Cytotoxicity upon MPMs at 2 uM	0	100	100	Cytotoxicity upon MPMs at 32 uM	Cytotoxicity upon MPMs at 32 uM	
O=C(CNCc1ccc(Cl)cc1)Nc1cc(CO)cc(Nc2ccnc3cc(Cl)ccc23)c1				0	0	0	855							
CC(C)(C)NCc1cc(NC(=O)CN2CCCCC2)cc(Nc2ccnc3cc(Cl)ccc23)c1							3.7	Cytotoxicity upon MPMs at 2 uM	0	100	100	Cytotoxicity upon MPMs at 32 uM	Cytotoxicity upon MPMs at 32 uM	
O=C(CN1CCCCC1)Nc1cc(CN2CCN(Cc3ccc([N+](=O)[O-])cc3)CC2)cc(Nc2ccnc3cc(Cl)ccc23)c1							13.2	Cytotoxicity upon MPMs at 2 uM	0	100	99	Cytotoxicity upon MPMs at 32 uM	Cytotoxicity upon MPMs at 32 uM	
